Laboratory results taken from ChEMBL document CHEMBL4725283, “Selective Peptidomimetic Inhibitors of NTMT1/2: Rational Design, Synthesis, Characterization, and Crystallographic Studies” (J Med Chem, 2020).

Experiments:
[1] = species: Homo sapiens; assay: Selectivity for human NTMT2 over human SUV39H at 100 uM
Summary of the method: (§1)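 Single-point panel screen against 41 PKMTs, PRMTs, DNMTs and NTMT1/2. Each compound was tested at 100 µM, in duplicate (n=2).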

[2] = species: Homo sapiens; assay: Selectivity for human NTMT1 over human MLL4 complex at 100 uM
Summary of the method: (§2)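 Panel of 41 PKMTs, PRMTs, DNMTs and NTMT1/2, tested at 100 µM compound in duplicate (n=2).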

[3] = species: Homo sapiens; assay: Selectivity for human NTMT1 over human SUV39H at 100 uM; summary of the method: as §2
[4] = biological target: T1, N-terminal Xaa-Pro-Lys N-methyltransferase 1 (Homo sapiens, UniProt Q9BV86); assay: Binding affinity to recombinant human full-length His6-tagged NTMT1 (1 to 222 residues) by ITC assay
T1 sequence (Q9BV86 whole entry): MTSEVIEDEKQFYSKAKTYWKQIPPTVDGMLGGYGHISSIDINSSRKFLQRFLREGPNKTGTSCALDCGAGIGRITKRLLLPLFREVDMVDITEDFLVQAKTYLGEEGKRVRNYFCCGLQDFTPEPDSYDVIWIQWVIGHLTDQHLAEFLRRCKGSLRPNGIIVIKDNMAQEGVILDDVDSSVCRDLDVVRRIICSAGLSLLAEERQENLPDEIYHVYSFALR
Summary of the method: (§3)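 ITC at 25 °C. Purified protein (NTMT1 for line 1, NTMT2 for line 2) in 20 mM Tris-HCl pH 7.5, 150 mM NaCl, 0.5 mM TCEP at 30–50 µM final. Compound at 0.5–1 mM in the same buffer, titrated in as 26 injections of 10 µl, 180 s apart, reference power 15 µcal/sec.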

[5] = species: Homo sapiens; assay: Selectivity for human NTMT2 over human PRDM9 at 100 uM; summary of the method: as §1
[6] = species: Homo sapiens; assay: Selectivity for human NTMT2 over human SETD2 at 100 uM; summary of the method: as §1
[7] = species: Homo sapiens; assay: Selectivity for human NTMT1 over human MLL2 complex at 100 uM; summary of the method: as §2
[8] = species: Homo sapiens; assay: Selectivity for human NTMT1 over human PRDMT7 at 100 uM; summary of the method: as §2
[9] = species: Homo sapiens; assay: Selectivity for human NTMT1 over human EZH1 complex at 100 uM; summary of the method: as §2
[10] = species: Homo sapiens; assay: Selectivity for human NTMT2 over human SET1b complex at 100 uM; summary of the method: as §1
[11] = species: Homo sapiens; assay: Selectivity for human NTMT2 over human EZH2 complex Y641F mutant at 100 uM; summary of the method: as §1
[12] = species: Homo sapiens; assay: Selectivity for human NTMT1 over human SMYD1 at 100 uM; summary of the method: as §2
[13] = biological target: T2, Histone-lysine N-methyltransferase EHMT2 (Homo sapiens, UniProt Q96KQ7); assay: Inhibition of human His-tagged G9a (913 to 1193 residues) expressed in Escherichia coli BL21-CodonPlus(DE3)-RIL using H3-21 peptide as substrate preincubated for 10 mins in presence of SAM followed by substrate addition by fluorescence assay
T2 sequence (Q96KQ7 whole entry): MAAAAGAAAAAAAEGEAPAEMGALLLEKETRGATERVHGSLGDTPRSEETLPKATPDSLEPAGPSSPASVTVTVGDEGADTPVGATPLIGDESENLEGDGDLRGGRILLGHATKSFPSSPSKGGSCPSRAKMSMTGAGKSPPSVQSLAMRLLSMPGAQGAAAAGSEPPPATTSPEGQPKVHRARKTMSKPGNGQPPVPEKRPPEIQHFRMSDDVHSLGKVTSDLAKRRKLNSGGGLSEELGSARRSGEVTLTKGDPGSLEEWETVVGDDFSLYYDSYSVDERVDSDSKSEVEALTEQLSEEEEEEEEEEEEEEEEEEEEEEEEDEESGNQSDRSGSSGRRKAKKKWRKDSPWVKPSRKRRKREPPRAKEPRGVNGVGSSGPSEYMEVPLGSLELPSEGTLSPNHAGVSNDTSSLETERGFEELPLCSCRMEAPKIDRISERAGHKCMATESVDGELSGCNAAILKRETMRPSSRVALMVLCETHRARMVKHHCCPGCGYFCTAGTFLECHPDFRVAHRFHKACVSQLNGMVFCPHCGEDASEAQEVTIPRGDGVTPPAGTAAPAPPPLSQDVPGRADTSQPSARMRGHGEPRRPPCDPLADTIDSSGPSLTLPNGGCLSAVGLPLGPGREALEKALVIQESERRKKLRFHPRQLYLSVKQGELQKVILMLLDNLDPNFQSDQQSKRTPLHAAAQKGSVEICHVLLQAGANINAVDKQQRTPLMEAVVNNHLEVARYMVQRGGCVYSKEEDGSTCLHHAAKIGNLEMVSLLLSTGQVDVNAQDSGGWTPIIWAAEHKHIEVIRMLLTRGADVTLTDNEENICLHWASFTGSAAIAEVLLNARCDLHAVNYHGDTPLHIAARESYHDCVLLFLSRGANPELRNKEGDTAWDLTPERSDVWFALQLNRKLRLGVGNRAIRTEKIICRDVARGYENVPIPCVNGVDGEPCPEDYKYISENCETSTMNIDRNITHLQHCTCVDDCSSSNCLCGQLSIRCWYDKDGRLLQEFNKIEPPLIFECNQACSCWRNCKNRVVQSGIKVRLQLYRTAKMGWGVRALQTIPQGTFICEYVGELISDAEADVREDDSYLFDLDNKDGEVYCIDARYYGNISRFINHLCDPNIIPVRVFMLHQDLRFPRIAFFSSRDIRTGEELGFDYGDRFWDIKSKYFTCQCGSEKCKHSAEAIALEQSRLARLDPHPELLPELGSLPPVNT

[14] = species: Homo sapiens; assay: Selectivity for human NTMT2 over human DOT1L at 100 uM; summary of the method: as §1
[15] = biological target: N-terminal Xaa-Pro-Lys N-methyltransferase 2 (Homo sapiens, UniProt Q5VVY1); assay: Binding affinity to recombinant human full-length His6-tagged NTMT2 by ITC assay; summary of the method: as §3
[16] = species: Homo sapiens; assay: Selectivity for human NTMT1 over human SET1b complex at 100 uM; summary of the method: as §2
[17] = species: Homo sapiens; assay: Selectivity for human NTMT2 over human G9a at 100 uM; summary of the method: as §1
[18] = species: Homo sapiens; assay: Selectivity for human NTMT1 over human NSD1 at 100 uM; summary of the method: as §2
[19] = species: Homo sapiens; assay: Selectivity for human NTMT2 over human SUV39H1 at 100 uM; summary of the method: as §1
[20] = species: Homo sapiens; assay: Selectivity for human NTMT1 over human DNMT3b at 100 uM; summary of the method: as §2
[21] = species: Homo sapiens; assay: Selectivity for human NTMT1 over human DNMT3b/3L at 100 uM; summary of the method: as §2
[22] = species: Homo sapiens; assay: Selectivity for human NTMT2 over human MLL2 complex at 100 uM; summary of the method: as §1
[23] = species: Homo sapiens; assay: Selectivity for human NTMT1 over human PRDMT3 at 100 uM; summary of the method: as §2
[24] = species: Homo sapiens; assay: Selectivity for human NTMT2 over human NSD2 E1099K mutant at 100 uM; summary of the method: as §1
[25] = species: Homo sapiens; assay: Selectivity for human NTMT2 over GST-tagged human METTL21A at 100 uM; summary of the method: as §1
[26] = species: Homo sapiens; assay: Selectivity for human NTMT2 over human NSD1 at 100 uM; summary of the method: as §1
[27] = species: Homo sapiens; assay: Selectivity for human NTMT1 over human PRDM9 at 100 uM; summary of the method: as §2
[28] = species: Homo sapiens; assay: Selectivity for human NTMT1 over human EZH2 complex at 100 uM; summary of the method: as §2

Chain of N-terminal Xaa-Pro-Lys N-methyltransferase 2 (Q5VVY1 whole entry): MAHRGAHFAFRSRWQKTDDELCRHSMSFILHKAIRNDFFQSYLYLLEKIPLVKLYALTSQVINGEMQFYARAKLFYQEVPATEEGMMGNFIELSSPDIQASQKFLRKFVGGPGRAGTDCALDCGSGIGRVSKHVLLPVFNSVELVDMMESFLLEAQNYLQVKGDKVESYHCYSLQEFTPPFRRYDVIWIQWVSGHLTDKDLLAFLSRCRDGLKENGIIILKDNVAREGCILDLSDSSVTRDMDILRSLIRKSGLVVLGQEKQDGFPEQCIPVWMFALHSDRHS

SMILES: N=C(N)NCCC[C@H](NC(=O)[C@H](CCCCN)NC(=O)[C@@H]1CCCN1C(=O)Cc1ccc(O)cc1)C(N)=O
- Selectivity ratio [1]: > 100
- Selectivity ratio [2]: > 100
- Selectivity ratio [3]: > 100
- Kd [4]: 3 µM
- Selectivity ratio [5]: > 100
- Selectivity ratio [6]: > 100
- Selectivity ratio [7]: > 100
- Selectivity ratio [8]: > 100
- Selectivity ratio [9]: > 100
- Selectivity ratio [10]: > 100
- Selectivity ratio [11]: > 100
- Selectivity ratio [12]: > 100
- IC50 [13]: > 100 µM
- Selectivity ratio [14]: > 100
- Kd [15]: 3.7 µM
- Selectivity ratio [16]: > 100
- Selectivity ratio [17]: > 100
- Selectivity ratio [18]: > 100
- Selectivity ratio [19]: > 100
- Selectivity ratio [20]: > 100
- Selectivity ratio [21]: > 100
- Selectivity ratio [22]: > 100
- Selectivity ratio [23]: > 100
- Selectivity ratio [24]: > 100
- Selectivity ratio [25]: > 100
- Selectivity ratio [26]: > 100
- Selectivity ratio [27]: > 100
- Selectivity ratio [28]: > 100
